Measured values reported in ChEMBL document CHEMBL1629544, “Inhibitors of strand transfer that prevent integration and inhibit human T-cell leukemia virus type 1 early replication” (Antimicrob Agents Chemother, 2008).
pIC50: −log10 of the molar value. Active and inactive are the calls of the source. The calls are words filed in the database; no cut-off is given here.

What was measured:
PBMC [1] = test: Growth inhibition of human PBMC cells cocultured with irradiated HTLV-1 positive MT2 cells at 50 uM after 7 days; assay type: functional, cell-based
How it was run: (§1)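 PBMCs from HTLV-1-seronegative donors (Ficoll separation) were cocultured 5:1 with 60 Gy-irradiated HTLV-1-positive MT2 cells in RPMI 1640 with 100 U/ml IL-2. Compounds in DMSO were added at onset at final 0, 50, 100 or 250 μM, then at half the initial concentration on days 4, 7 and 10. Cells were counted on days 7, 14 and 21.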

PBMC [2] = test: Growth inhibition of human PBMC cells cocultured with irradiated HTLV-1 positive MT2 cells at 250 uM after 21 days; assay type: functional, cell-based; how it was run: as §1
PBMC [3] = test: Growth inhibition of human PBMC cells cocultured with irradiated HTLV-1 positive MT2 cells at 250 uM after 7 days; assay type: functional, cell-based; how it was run: as §1
PBMC [4] = test: Inhibition of HTLV-1 integrase strand transfer activity in PBMC cells at 50 uM measured on day 21; assay type: cell-based; details: Human T-cell leukemia virus type I
PBMC [5] = test: Growth inhibition of human PBMC cells cocultured with irradiated HTLV-1 positive MT2 cells at 100 uM after 7 days; assay type: functional, cell-based; how it was run: as §1
[6] = Cytotoxic activity against human PBMC cells; assay type: cell-based
How it was run: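 Fresh uninfected PBMCs were cultured with various inhibitor concentrations, including 250, 500 and 1,000 μM, in three experiments per concentration. Cell viability was measured to derive CC50.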

PBMC [7] = test: Growth inhibition of human PBMC cells cocultured with irradiated HTLV-1 positive MT2 cells at 50 uM after 14 days; assay type: functional, cell-based; how it was run: as §1
PBMC [8] = test: Inhibition of HTLV-1 integrase strand transfer activity in PBMC cells at 100 uM measured on day 21; assay type: cell-based; details: Human T-cell leukemia virus type I
PBMC [9] = test: Growth inhibition of human PBMC cells cocultured with irradiated HTLV-1 positive MT2 cells at 100 uM after 21 days; assay type: functional, cell-based; how it was run: as §1
PBMC [10] = test: Growth inhibition of human PBMC cells cocultured with irradiated HTLV-1 positive MT2 cells at 250 uM after 14 days; assay type: functional, cell-based; how it was run: as §1
PBMC [11] = test: Growth inhibition of human PBMC cells cocultured with irradiated HTLV-1 positive MT2 cells at 50 uM after 21 days; assay type: functional, cell-based; how it was run: as §1
PBMC [12] = test: Growth inhibition of human PBMC cells cocultured with irradiated HTLV-1 positive MT2 cells at 100 uM after 14 days; assay type: functional, cell-based; how it was run: as §1
[13] = system: Human T-cell leukemia virus type I; test: Inhibition of HTLV-1 integrase strand transfer activity at 10 uM
How it was run: (§2)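 Recombinant HTLV-1 integrase, expressed in E. coli BL21(DE3) and Ni-NTA purified. Donor was a 3′-recessed double-strand 54-bp HTLV-1 3′ LTR with synthetic target DNA, 1 pmol each oligonucleotide. Buffer: 25 mM HEPES pH 7.4, 10 mM β-mercaptoethanol, 10% glycerol, 7.5 mM MnCl₂. Incubated 60 min at 37°C. Products quantified by fluorescent PCR peak intensity, in triplicate; approximate IC50 by linear regression.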

[14] = Inhibition of HTLV-1 integrase strand transfer activity; design: species or system Human T-cell leukemia virus type I; how it was run: as §2
[15] = system: Human T-cell leukemia virus type I; test: Inhibition of HTLV-1 integrase strand transfer activity at 2 uM; how it was run: as §2
[16] = system: Human T-cell leukemia virus type I; test: Inhibition of HTLV-1 integrase strand transfer activity at 5 uM; how it was run: as §2
[17] = system: Human T-cell leukemia virus type I; test: Antiviral activity against HTLV-1 infected in PBMC cells cocultured with irradiated HTLV-1 positive MT2 cells assessed as decrease in […] load at 50 uM after 7 days by RT-PCR; assay type: functional, organism-based
How it was run: (§3)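 Donor PBMCs were cocultured 5:1 with 60 Gy-irradiated MT2 cells plus IL-2, with compound (DMSO) at 0, 50 or 100 μM, redosed at half concentration on days 4, 7 and 10. DNA was extracted on day 7. Real-time quantitative PCR for tax with albumin normalization used 250 ng DNA per reaction, in triplicate. The untreated load was set to 100 units.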

[18] = system: Human T-cell leukemia virus type I; test: Antiviral activity against HTLV-1 infected in PBMC cells cocultured with irradiated HTLV-1 positive MT2 cells assessed as decrease in […] load 100 uM after 7 days by RT-PCR; assay type: functional, organism-based; how it was run: as §3
[19] = system: Human T-cell leukemia virus type I; test: Antiviral activity against HTLV-1 infected in PBMC cells cocultured with irradiated HTLV-1 positive MT2 cells assessed as decrease in […] load by RT-PCR; assay type: functional, organism-based; how it was run: as §3

inhibition [13]	pIC50 [14]	inhibition [15]	inhibition [16]	Structure (SMILES)	inhibition (PBMC [1])	inhibition (PBMC [2])	inhibition (PBMC [3])	inhibition (PBMC [4])	inhibition (PBMC [5])	CC50 [6]	inhibition (PBMC [7])	inhibition (PBMC [8])	inhibition (PBMC [9])	inhibition (PBMC [10])	inhibition (PBMC [11])	inhibition (PBMC [12])	Activity [17]	Activity [18]	Activity [19]
				O=C(O)C(=O)CC(=O)c1cccn1Cc1ccc(F)cc1	Active	Active	Active	Active	Active	520 µM	Active	Active	Active	Active	Active	Active			
Active	5.14	Active	Active	COc1cc(/C=C/c2ccc3ccc(C(=O)O)c(O)c3n2)cc(OC)c1O	Active	Active	Active		Active		Active		Active	Active	Active	Active			
				O=C(O)C(=O)CC(=O)c1cccc(Cc2ccccc2)c1	Active	Active	Active		Active	220 µM	Active		Active	Active	Active	Active	Active	Active	Active
Active	5.28	Active	Active	COc1cc(/C=C/c2ccc3ccc(C(=O)O)c(O)c3n2)cc(O)c1O	Active	Active	Active		Active		Active		Active	Active	Active	Active			
				O=C(O)c1ccc2ccc(/C=C/c3cc(O)c(O)c(O)c3)nc2c1O						10.7 µM									
				O=C(O)c1ccc2ccc(/C=C/c3ccc(O)c(O)c3)nc2c1O	Active	Active	Active		Active		Active		Active	Active	Active	Active	Active	Active	Active
